Laboratory results taken from ChEMBL document CHEMBL2346548, “Design, synthesis, and structure-activity relationship studies of tryptanthrins as antitubercular agents” (J Nat Prod, 2013).
≈ marks a conversion by molar mass, not a printed value.

Test system: Mycobacterium tuberculosis
Assay: Antitubercular activity against Mycobacterium tuberculosis H37Rv incubated at 37 degC for 7 days by microplate alamar blue assay
Format: functional
Settings: Mycobacterium tuberculosis, H37Rv, 168 h
Method in brief: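 Mtb H37Rv was grown in 7H9 broth with glycerol, Casitone, 10% OADC and 0.05% Tween 80 to OD600 0.4. Compounds were 2-fold serially diluted from DMSO stocks in 7H9, and wells were inoculated at 2 × 10⁵ CFU/mL. After 7 days at 37 °C, Alamar Blue was added and read after a further 24 h. MIC was the lowest concentration preventing the blue-to-pink change.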

Point of comparison: `O=C1c2cc(Br)ccc2-n2c1nc1ncccc1c2=O`, MIC 16 µg/mL (≈ 48.8 µM). Against it:
- O=C1c2ccccc2-n2c1nc1ccncc1c2=O — 32-fold lower, 0.5 µg/mL (≈ 2.01 µM)
- O=C1c2cc(Cl)ccc2-n2c1nc1ccncc1c2=O — 64-fold lower, 0.25 µg/mL (≈ 0.881 µM)
- O=C1c2ccc(N3CCNCC3)cc2-n2c1nc1ccncc1c2=O — not separable, > 4 µg/mL
- O=C1c2ccc(N3CCCCC3)cc2-n2c1nc1ccncc1c2=O — the same, 16 µg/mL (≈ 48.1 µM)
- CC(C)(C)OC(=O)N1CCN(c2ccc3c(c2)-n2c(nc4ccncc4c2=O)C3=O)CC1 — the same, 16 µg/mL (≈ 36.9 µM)
- O=C1c2ccc(Cl)cc2-n2c1nc1ccncc1c2=O — 130-fold lower, 0.125 µg/mL (≈ 0.441 µM)
- O=C1c2ccc(N3CCCCC3)cc2-n2c1nc1ncccc1c2=O — 4-fold lower, 4 µg/mL (≈ 12 µM)
- O=C1c2cc(OC(F)(F)F)ccc2-n2c1nc1cnccc1c2=O — 130-fold lower, 0.125 µg/mL (≈ 0.375 µM)
- O=C1c2cc(C(=O)N3CCOCC3)ccc2-n2c1nc1ccccc1c2=O — 2-fold lower, 8 µg/mL (≈ 22.1 µM)
- O=C1c2ccc(N3CCCCC3)cc2-n2c1nc1ccccc1c2=O — higher, > 128 µg/mL
- O=C1c2ccc(N3CCC(O)C3)cc2-n2c1nc1ccccc1c2=O (centres undefined) — 2-fold lower, 8 µg/mL (≈ 24 µM)
- O=C1c2ccc(N3CCC(O)CC3)cc2-n2c1nc1ccccc1c2=O — the same, 16 µg/mL (≈ 46.1 µM)
- O=C1c2cc(OC(F)(F)F)ccc2-n2c1nc1ncccc1c2=O — 64-fold lower, 0.25 µg/mL (≈ 0.75 µM)
- O=C1C2=Nc3ncccc3CN2c2ccc(OC(F)(F)F)cc21 — the same, 16 µg/mL (≈ 50.1 µM)
- O=C1C2=Nc3ncccc3CN2c2ccccc21 — 2-fold higher, 32 µg/mL (≈ 136 µM)
- O=C1C2=Nc3ncccc3CN2c2ccc(Cl)cc21 — the same, 16 µg/mL (≈ 59.3 µM)
- O=C1C2=Nc3ccncc3CN2c2ccc(OC(F)(F)F)cc21 — 8-fold lower, 2 µg/mL (≈ 6.26 µM)
- O=C1c2ccc(Cl)cc2-n2c1nc1ncccc1c2=O — 16-fold lower, 1 µg/mL (≈ 3.53 µM)
- Nc1ccc2c(c1)C(=O)c1nc3ccccc3c(=O)n1-2 — 2-fold lower, 8 µg/mL (≈ 30.4 µM)

Test system: Mycobacterium tuberculosis
Assay: Antitubercular activity against non-replicating Mycobacterium tuberculosis H37Rv incubated for 10 days by LORA method
Format: functional
Settings: 240 h
Method in brief: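 H37Rv carrying pFCA-luxAB was adapted to low oxygen by gradual self-depletion in a sealed, slowly stirred flask. It was then exposed to compounds for 10 days under anaerobic conditions. Cultures recovered for 28 h in ambient oxygen before n-decanal substrate was added and luminescence read. MIC was the lowest concentration giving a 90% reduction in luminescence versus untreated controls.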

Point of comparison: `O=C1c2cc(OC(F)(F)F)ccc2-n2c1nc1cnccc1c2=O`, MIC90 1.5 µg/mL (≈ 4.5 µM). Against it:
- O=C1c2ccccc2-n2c1nc1ccncc1c2=O — within 1.5-fold, 1.6 µg/mL (≈ 6.42 µM)
- O=C1c2cc(Cl)ccc2-n2c1nc1ccncc1c2=O — 2.2-fold lower, 0.68 µg/mL (≈ 2.4 µM)
- O=C1c2cc(C(=O)N3CCOCC3)ccc2-n2c1nc1ccccc1c2=O — higher, > 10 µg/mL
- O=C1c2cc(OC(F)(F)F)ccc2-n2c1nc1ncccc1c2=O — 1.7-fold higher, 2.5 µg/mL (≈ 7.5 µM)
- O=C1C2=Nc3ccncc3CN2c2ccc(OC(F)(F)F)cc21 — 6-fold higher, 9 µg/mL (≈ 28.2 µM)

Test system: Mycobacterium tuberculosis
Assay: Antitubercular activity against Mycobacterium tuberculosis H37Rv incubated at 37 degC for 14 days in presence of 40% human serum by microplate alamar blue assay
Format: functional
Settings: 336 h
Method in brief: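 This is the MABA run in 7H9 broth containing 40% human serum. Compounds were 2-fold serially diluted, and wells were inoculated with H37Rv at 2 × 10⁵ CFU/mL. Incubation was at 37 °C for 14 days, then Alamar Blue was added. MIC was the lowest concentration preventing the blue-to-pink colour change.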

Point of comparison: `O=C1c2ccc(N3CCCCC3)cc2-n2c1nc1ncccc1c2=O`, MIC 16 µg/mL. Against it:
- O=C1c2ccccc2-n2c1nc1ccncc1c2=O — 64-fold lower, 0.25 µg/mL
- O=C1c2cc(Cl)ccc2-n2c1nc1ccncc1c2=O — 64-fold lower, 0.25 µg/mL
- O=C1c2ccc(N3CCNCC3)cc2-n2c1nc1ccncc1c2=O — not separable, > 4 µg/mL
- O=C1c2ccc(N3CCCCC3)cc2-n2c1nc1ccncc1c2=O — higher, > 32 µg/mL
- CC(C)(C)OC(=O)N1CCN(c2ccc3c(c2)-n2c(nc4ccncc4c2=O)C3=O)CC1 — higher, > 32 µg/mL
- O=C1c2ccc(Cl)cc2-n2c1nc1ccncc1c2=O — 16-fold lower, 1 µg/mL
- O=C1c2cc(Br)ccc2-n2c1nc1ncccc1c2=O — 2-fold higher, 32 µg/mL
- O=C1c2cc(OC(F)(F)F)ccc2-n2c1nc1cnccc1c2=O — 64-fold lower, 0.25 µg/mL
- O=C1c2cc(C(=O)N3CCOCC3)ccc2-n2c1nc1ccccc1c2=O — 2-fold higher, 32 µg/mL
- O=C1c2ccc(N3CCCCC3)cc2-n2c1nc1ccccc1c2=O — higher, > 128 µg/mL
- O=C1c2ccc(N3CCC(O)C3)cc2-n2c1nc1ccccc1c2=O (centres undefined) — 2-fold lower, 8 µg/mL
- O=C1c2ccc(N3CCC(O)CC3)cc2-n2c1nc1ccccc1c2=O — the same, 16 µg/mL
- O=C1c2cc(OC(F)(F)F)ccc2-n2c1nc1ncccc1c2=O — 32-fold lower, 0.5 µg/mL
- O=C1c2ccc(Cl)cc2-n2c1nc1ncccc1c2=O — 8-fold lower, 2 µg/mL
- Nc1ccc2c(c1)C(=O)c1nc3ccccc3c(=O)n1-2 — the same, 16 µg/mL

Test system: Vero
Assay: Cytotoxicity against african green monkey Vero cells
Format: cell-based, Chlorocebus sabaeus
Settings: Chlorocebus sabaeus, Vero; read-out: IC50

Point of comparison: `O=C1c2ccc(Cl)cc2-n2c1nc1ncccc1c2=O`, IC50 7 µg/mL (≈ 24.7 µM). Against it:
- O=C1c2ccccc2-n2c1nc1ccncc1c2=O — within 1.5-fold, 5.3 µg/mL (≈ 21.3 µM)
- O=C1c2cc(Cl)ccc2-n2c1nc1ccncc1c2=O — within 1.5-fold, 8.5 µg/mL (≈ 30 µM)
- O=C1c2ccc(N3CCNCC3)cc2-n2c1nc1ccncc1c2=O — 1.6-fold higher, 11 µg/mL (≈ 33 µM)
- O=C1c2ccc(N3CCCCC3)cc2-n2c1nc1ccncc1c2=O — 2.9-fold higher, 20 µg/mL (≈ 60.2 µM)
- CC(C)(C)OC(=O)N1CCN(c2ccc3c(c2)-n2c(nc4ccncc4c2=O)C3=O)CC1 — 3.4-fold higher, 24 µg/mL (≈ 55.4 µM)
- O=C1c2ccc(Cl)cc2-n2c1nc1ccncc1c2=O — within 1.5-fold, 9 µg/mL (≈ 31.7 µM)
- O=C1c2cc(Br)ccc2-n2c1nc1ncccc1c2=O — higher, > 20 µg/mL
- O=C1c2ccc(N3CCCCC3)cc2-n2c1nc1ncccc1c2=O — 12-fold higher, 81 µg/mL (≈ 244 µM)
- O=C1c2cc(OC(F)(F)F)ccc2-n2c1nc1cnccc1c2=O — within 1.5-fold, 5.4 µg/mL (≈ 16.2 µM)
- O=C1c2cc(C(=O)N3CCOCC3)ccc2-n2c1nc1ccccc1c2=O — higher, > 10 µg/mL
- O=C1c2ccc(N3CCCCC3)cc2-n2c1nc1ccccc1c2=O — 2.6-fold higher, 18 µg/mL (≈ 54.3 µM)
- O=C1c2ccc(N3CCC(O)C3)cc2-n2c1nc1ccccc1c2=O (centres undefined) — 3.9-fold higher, 27 µg/mL (≈ 81 µM)
- O=C1c2ccc(N3CCC(O)CC3)cc2-n2c1nc1ccccc1c2=O — 4.4-fold higher, 31 µg/mL (≈ 89.2 µM)
- O=C1c2cc(OC(F)(F)F)ccc2-n2c1nc1ncccc1c2=O — within 1.5-fold, 7.6 µg/mL (≈ 22.8 µM)
- O=C1C2=Nc3ncccc3CN2c2ccc(OC(F)(F)F)cc21 — 1.6-fold lower, 4.4 µg/mL (≈ 13.8 µM)
- O=C1C2=Nc3ncccc3CN2c2ccccc21 — within 1.5-fold, 4.8 µg/mL (≈ 20.4 µM)
- O=C1C2=Nc3ncccc3CN2c2ccc(Cl)cc21 — higher, > 10 µg/mL
- O=C1C2=Nc3ccncc3CN2c2ccc(OC(F)(F)F)cc21 — within 1.5-fold, 5.2 µg/mL (≈ 16.3 µM)

Same assay, conditions: vero

With `O=C1c2ccc(N3CCOCC3)cc2-n2c1nc1ncccc1c2=O` the IC50 was “ND(Insoluble)”.
In the case of `CC(C)(C)OC(=O)N1CCN(c2ccc3c(c2)-n2c(nc4ncccc4c2=O)C3=O)CC1`, the IC50 is reported as “ND(Insoluble)”.
`O=C1c2ccc(N3CCCC3)cc2-n2c1nc1ccccc1c2=O` was tested, and the IC50 was “ND(Insoluble)”.
